These results are taken from ChEMBL document CHEMBL1143626, “Morphiceptin analogues containing a dipeptide mimetic structure: an investigation on the bioactive topology at the mu-receptor” (J Med Chem, 2005).

Where a SMILES comes first, the peptide text is derived from it. [ ]: non-standard residue; d: D form.

The term inhibition denotes how much of the control response was suppressed. What is called Ki is the equilibrium dissociation constant of an inhibitor or competing ligand from its target. Higher therefore signals weaker binding. As a reminder, the EC50 is the concentration at which the effect is half-maximal. A higher EC50 goes with lower potency in that assay.

The target in assay [1] is Delta-type opioid receptor (Rattus norvegicus) (UniProt P33533). The assay can be described thus: Inhibition of [3H]naltrindole binding to rat whole brain Opioid receptor delta at 1-10 uM. The method in brief:
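Brain (minus cerebellum) membranes were labelled with [3H]naltrindole as the δ radioligand. […] Mean ± SEM, n experiments.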

Assay [2] addresses Mu-type opioid receptor (Rattus norvegicus, UniProt P33535). The assay can be described thus: Inhibition of [3H]DAMGO binding to rat whole brain Opioid receptor mu. Put shortly:
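Rat whole-brain (minus cerebellum) membranes (0.3 mg protein) were incubated with 0.7 nM [3H]DAMGO and peptide (1 nM to 10 µM) for 2 h at 25 °C. Buffer was 50 mM Tris-HCl pH 7.4, 5 mM MgCl2, with protease inhibitors. Nonspecific binding was defined with 10 µM BNTX. Bound ligand was separated by GF/C filtration. Mean ± SEM, ≥3 experiments.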

The species entered for assay [3] is Cavia porcellus. The experiment in a line: Efficacy against isolated guinea pig ileum contraction induced by electrical stimulation. The assay is classed as functional. The method in brief:
(§1)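 Electrical field stimulation was applied after 30-40 min equilibration: train 100 ms, pulse width 1 ms, pulse interval 10 ms, supramaximal 20 V. Compounds were added cumulatively at 3-fold steps (0.1 nM to 1 µM), with parallel runs in 10 nM naloxone. Isotonic tension was recorded as % of control […]. Efficacy is the maximal inhibition; EC50 is the half-maximal concentration. Mean ± SEM, 4-6 experiments.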

The species entered for assay [4] is Cavia porcellus. The assay can be described thus: Inhibition of isolated guinea pig ileum contraction induced by electrical stimulation. The assay is classed as functional. The method in brief:
as §1

Mu-type opioid receptor, sequence (P33535 whole entry): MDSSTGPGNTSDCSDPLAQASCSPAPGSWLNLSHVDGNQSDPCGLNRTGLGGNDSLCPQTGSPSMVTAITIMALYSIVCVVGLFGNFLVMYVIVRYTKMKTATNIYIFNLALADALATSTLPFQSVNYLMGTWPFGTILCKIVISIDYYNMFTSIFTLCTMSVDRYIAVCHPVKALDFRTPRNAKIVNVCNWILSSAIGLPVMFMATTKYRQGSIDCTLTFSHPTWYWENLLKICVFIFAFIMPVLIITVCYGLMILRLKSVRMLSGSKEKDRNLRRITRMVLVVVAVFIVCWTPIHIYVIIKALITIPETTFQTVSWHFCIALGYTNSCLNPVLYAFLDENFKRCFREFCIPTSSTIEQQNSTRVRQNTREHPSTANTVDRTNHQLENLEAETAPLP
Delta-type opioid receptor (Rattus norvegicus), sequence (P33533 whole entry): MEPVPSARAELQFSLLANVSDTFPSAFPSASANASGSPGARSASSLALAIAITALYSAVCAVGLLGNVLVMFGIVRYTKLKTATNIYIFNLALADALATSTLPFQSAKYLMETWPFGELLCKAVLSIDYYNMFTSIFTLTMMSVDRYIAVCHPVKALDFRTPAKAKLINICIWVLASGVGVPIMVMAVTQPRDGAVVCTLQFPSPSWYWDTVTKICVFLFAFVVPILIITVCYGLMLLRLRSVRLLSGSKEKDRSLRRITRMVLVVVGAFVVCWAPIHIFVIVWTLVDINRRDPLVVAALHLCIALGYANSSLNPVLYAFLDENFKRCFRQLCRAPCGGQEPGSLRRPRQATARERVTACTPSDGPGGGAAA

`NC(=O)[C@@H]1CSC([C@H](Cc2ccccc2)NC(=O)[C@@H]2CCCN2C(=O)[C@@H](N)Cc2ccc(O)cc2)N1` (stereo partly drawn): the inhibition in assay [1] was determined as 22.7%. This molecule also had a Ki in assay [2] of 14.1 nM. The molecule further yielded an Efficacy in assay [3] of 65%. Besides, it took 9.7 nM to reach a half-maximal effect in assay [4] (EC50).
Regarding `NC(=O)[C@@H]1CCCN1C(=O)[C@H](Cc1ccccc1)NC(=O)[C@@H]1CCCN1C(=O)[C@@H](N)Cc1ccc(O)cc1` (H-YPFP-NH2) [listing 1 of 2 here], the Efficacy in assay [3] turned out to be 65%.
The molecule `NC(=O)[C@@H]1CCCN1C(=O)[C@H](Cc1ccccc1)NC(=O)[C@@H]1CCCN1C(=O)[C@@H](N)Cc1ccc(O)cc1` (H-YPFP-NH2) [listing 2 of 2 here] gave an inhibition constant Ki in assay [2] of 25.6 nM. This molecule came in with an EC50 in assay [4] of 13 nM.
`NC(=O)[C@@H]1CSC([C@@H](Cc2ccccc2)NC(=O)[C@@H]2CCCN2C(=O)[C@@H](N)Cc2ccc(O)cc2)N1` (stereo partly drawn) had an inhibition in assay [1] of 42.2%. For the same molecule, the Ki in assay [2] was 290 nM. The molecule also displayed an Efficacy in assay [3] of 71%. The same molecule came in with an EC50 in assay [4] of 36 nM.
`CN1CC[C@]23c4c5ccc(O)c4O[C@H]2[C@@H](O)C=C[C@H]3[C@H]1C5` [MORPHINE] came in with an Efficacy in assay [3] of 66%.
Consider `NC(=O)[C@@H]1CCCN1C(=O)[C@H](Cc1ccccc1)NC(=O)[C@@H]1CSC([C@@H](N)Cc2ccc(O)cc2)N1` (stereo partly drawn), for which the inhibition in assay [1] stood at 10.2%. In addition, the Efficacy in assay [3] amounted to 17%.
In turn, `NC(=O)[C@@H]1CSC([C@H](Cc2c[nH]c3ccccc23)NC(=O)[C@@H]2CCCN2C(=O)[C@@H](N)Cc2ccc(O)cc2)N1` (stereo partly drawn) came in with an inhibition in assay [1] of 67.8%. In addition, the Ki in assay [2] was determined as 178 nM. Moreover, the Efficacy in assay [3] is recorded as 70%. This molecule also showed a concentration for a half-maximal effect (EC50) in assay [4] of 28 nM.
For the molecule `NC(=O)[C@H]1CCCN1C(=O)[C@H](Cc1ccccc1)NC(=O)[C@@H]1CCCN1C(=O)[C@@H](N)Cc1ccc(O)cc1` (H-YPF[dP]-NH2), the inhibition in assay [1] amounted to 23.6%.
`C[C@@H](NC(=O)[C@@H](N)Cc1ccc(O)cc1)C(=O)NCC(=O)N(C)[C@@H](Cc1ccccc1)C(=O)NCCO` [DAMGO] displayed an Efficacy in assay [3] of 61%. The same molecule yielded a concentration for a half-maximal effect (EC50) in assay [4] of 36.2 nM.
As to `CN(C)C(=O)C(CCN1CCC(O)(c2ccc(Cl)cc2)CC1)(c1ccccc1)c1ccccc1` [LOPERAMIDE], the Efficacy in assay [3] is recorded as 11%. A half-maximal response in assay [4] (EC50) required 489 nM.
